The values that follow come from ChEMBL document CHEMBL4382192, “Discovery of a potent dual ALK and EGFR T790M inhibitor” (Eur J Med Chem, 2017).

pEC50, pIC50: −log10 of the molar value.

In data set [1] the test system is BaF3. The experiment in a line: Antiproliferative activity against mouse BAF3 cells assessed as reduction in cell viability after 72 hrs by MTS assay. The following applies: BaF3, 72 h. It is filed as cell-based. (Tetrazolium dyes change colour on reduction, which living cells bring about.)
Data set [2] deals with CYP3A4 (Homo sapiens, UniProt P08684). The data set is described as follows: Residual activity of CYP3A4 in human liver microsomes at 10 uM using midazolam 1-hydroxylase as substrate preincubated for 5 mins followed by NADPH addition measured after 15 mins by LC/MS/MS analysis relative to control. The note with it: probe midazolam (1-hydroxylation). For orientation: Microsomes from liver hold many membrane-bound enzymes, among them those of drug oxidation.
CYP3A4, sequence (P08684 whole entry): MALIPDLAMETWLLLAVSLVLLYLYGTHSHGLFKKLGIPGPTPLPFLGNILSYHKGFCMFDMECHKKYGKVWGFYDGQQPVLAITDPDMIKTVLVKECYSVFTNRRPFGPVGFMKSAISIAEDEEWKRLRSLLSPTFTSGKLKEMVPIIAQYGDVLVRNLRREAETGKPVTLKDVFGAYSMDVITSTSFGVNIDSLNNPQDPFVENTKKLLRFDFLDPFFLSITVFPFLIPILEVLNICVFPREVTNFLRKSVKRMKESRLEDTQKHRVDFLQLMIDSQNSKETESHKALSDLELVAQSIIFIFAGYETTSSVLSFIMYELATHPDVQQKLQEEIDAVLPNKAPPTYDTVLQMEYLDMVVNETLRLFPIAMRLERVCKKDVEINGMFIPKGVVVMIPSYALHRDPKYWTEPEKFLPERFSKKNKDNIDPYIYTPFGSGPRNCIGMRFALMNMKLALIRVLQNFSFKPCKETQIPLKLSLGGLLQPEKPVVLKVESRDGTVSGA

Data set [3] concerns the target CYP2C19 (Homo sapiens, UniProt P33261). The data set is described as follows: Residual activity of CYP2C19 in human liver microsomes at 10 uM using S-mephenytoin 4-hydroxylase as substrate preincubated for 5 mins followed by NADPH addition measured after 15 mins by LC/MS/MS analysis relative to control. The following applies: probe S-mephenytoin (4-hydroxylation).
Data set [4] is described as follows: Metabolic stability in dog liver microsomes assessed as parent compound remaining at 1 uM after 30 mins in presence of NADPH by LC/MS/MS analysis. The format is ADME, Canis lupus familiaris, Microsome. The following applies: read-out: Stability. The method in brief: (§1)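 Compound at 1 μM final with 0.5 mg/mL microsomal protein in 100 mM phosphate buffer pH 7.4 at 37 °C, started by adding an NADPH-regenerating system. Reactions were quenched with cold acetonitrile at 0 and 30 min and spun down. Supernatant was analysed by LC-MS/MS. The 0-min sample, quenched before NADPH addition, was set as 100%, and percent parent remaining came from peak areas.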

Data set [5] concerns the target T1, CYP1A2 (Homo sapiens, UniProt P05177).
T1 sequence (P05177 whole entry): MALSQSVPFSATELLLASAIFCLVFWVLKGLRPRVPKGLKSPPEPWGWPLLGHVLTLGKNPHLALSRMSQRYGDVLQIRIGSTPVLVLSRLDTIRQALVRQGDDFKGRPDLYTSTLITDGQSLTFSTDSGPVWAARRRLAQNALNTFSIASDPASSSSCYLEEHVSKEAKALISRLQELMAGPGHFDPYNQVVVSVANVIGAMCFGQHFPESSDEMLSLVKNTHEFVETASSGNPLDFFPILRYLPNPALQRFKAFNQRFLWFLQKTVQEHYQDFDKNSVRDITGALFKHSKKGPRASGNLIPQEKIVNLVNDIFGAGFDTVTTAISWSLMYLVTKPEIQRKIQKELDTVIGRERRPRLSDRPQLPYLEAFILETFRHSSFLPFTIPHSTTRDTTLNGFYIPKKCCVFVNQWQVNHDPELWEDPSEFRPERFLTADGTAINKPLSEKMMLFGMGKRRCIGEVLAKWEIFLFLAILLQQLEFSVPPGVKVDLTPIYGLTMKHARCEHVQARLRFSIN
The experiment in a line: Residual activity of CYP1A2 in human liver microsomes at 10 uM using phenacetin O-deethylase as substrate preincubated for 5 mins followed by NADPH addition measured after 15 mins by LC/MS/MS analysis relative to control. The following applies: probe phenacetin (O-deethylation).

Data set [6] can be described thus: Metabolic stability in rat liver microsomes assessed as parent compound remaining at 1 uM after 30 mins in presence of NADPH by LC/MS/MS analysis. It is filed as ADME, Microsome. The note with it: read-out: Stability. The method in brief: as §1
The target in data set [7] is CYP2C9 (Homo sapiens, UniProt P11712). The experiment in a line: Residual activity of CYP2C9 in human liver microsomes at 10 uM using tolbutamide 4-hydroxylase as substrate preincubated for 5 mins followed by NADPH addition measured after 15 mins by LC/MS/MS analysis relative to control. The note with it: probe tolbutamide (4-hydroxylation).
CYP2C9, sequence (P11712 whole entry): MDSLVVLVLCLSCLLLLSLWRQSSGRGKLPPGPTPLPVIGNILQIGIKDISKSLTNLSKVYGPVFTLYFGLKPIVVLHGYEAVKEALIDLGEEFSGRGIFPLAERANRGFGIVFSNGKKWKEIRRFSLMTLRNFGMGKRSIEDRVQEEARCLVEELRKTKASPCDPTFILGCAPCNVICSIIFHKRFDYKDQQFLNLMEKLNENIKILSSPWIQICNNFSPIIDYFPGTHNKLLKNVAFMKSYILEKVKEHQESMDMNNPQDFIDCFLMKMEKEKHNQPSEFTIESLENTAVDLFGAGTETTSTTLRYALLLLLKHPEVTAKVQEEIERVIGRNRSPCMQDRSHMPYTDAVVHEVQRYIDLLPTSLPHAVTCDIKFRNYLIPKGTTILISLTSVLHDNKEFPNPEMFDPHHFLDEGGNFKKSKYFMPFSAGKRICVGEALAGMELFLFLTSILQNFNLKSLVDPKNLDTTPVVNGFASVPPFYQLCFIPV
Data set [8] in a line: Metabolic stability in human liver microsomes assessed as parent compound remaining at 1 uM after 30 mins in presence of NADPH by LC/MS/MS analysis. It is filed as ADME, Microsome. The note with it: read-out: Stability. The method in brief: as §1
The target of data set [9] is CYP2D6 (Homo sapiens, UniProt P10635). The data set is described as follows: Residual activity of CYP2D6 in human liver microsomes at 10 uM using dextromethorphan O-demethylase as substrate preincubated for 5 mins followed by NADPH addition measured after 15 mins by LC/MS/MS analysis relative to control. The note with it: probe dextromethorphan (O-demethylation).
CYP2D6, sequence (P10635 whole entry): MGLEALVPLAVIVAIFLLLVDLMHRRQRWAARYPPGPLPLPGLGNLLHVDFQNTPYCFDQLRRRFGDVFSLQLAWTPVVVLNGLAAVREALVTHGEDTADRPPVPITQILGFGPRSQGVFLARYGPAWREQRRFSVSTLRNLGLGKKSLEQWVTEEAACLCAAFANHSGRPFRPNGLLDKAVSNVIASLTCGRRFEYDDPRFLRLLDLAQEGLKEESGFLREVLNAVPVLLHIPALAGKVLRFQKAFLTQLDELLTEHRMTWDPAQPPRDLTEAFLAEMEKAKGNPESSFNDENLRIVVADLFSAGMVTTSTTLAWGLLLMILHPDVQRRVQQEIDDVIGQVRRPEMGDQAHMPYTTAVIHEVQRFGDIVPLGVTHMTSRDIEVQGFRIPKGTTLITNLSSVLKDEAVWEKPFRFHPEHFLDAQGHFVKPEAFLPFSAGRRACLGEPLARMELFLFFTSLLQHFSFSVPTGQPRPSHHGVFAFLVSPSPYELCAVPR
A short description of data set [10]: Metabolic stability in mouse liver microsomes assessed as parent compound remaining at 1 uM after 30 mins in presence of NADPH by LC/MS/MS analysis. It is filed as ADME, Microsome. The following applies: read-out: Stability. The method in brief:
as §1

The target in data set [11] is ALK tyrosine kinase receptor (Homo sapiens, UniProt Q9UM73). The experiment in a line: Inhibition of GST-tagged human ALK cytoplasmic domain (1058 to 1620 residues) expressed in baculovirus expression system using Poly G:T (4:1) as substrate after 30 mins by Z-LYTE assay.
ALK tyrosine kinase receptor, sequence (Q9UM73 whole entry, the tested form may be a part): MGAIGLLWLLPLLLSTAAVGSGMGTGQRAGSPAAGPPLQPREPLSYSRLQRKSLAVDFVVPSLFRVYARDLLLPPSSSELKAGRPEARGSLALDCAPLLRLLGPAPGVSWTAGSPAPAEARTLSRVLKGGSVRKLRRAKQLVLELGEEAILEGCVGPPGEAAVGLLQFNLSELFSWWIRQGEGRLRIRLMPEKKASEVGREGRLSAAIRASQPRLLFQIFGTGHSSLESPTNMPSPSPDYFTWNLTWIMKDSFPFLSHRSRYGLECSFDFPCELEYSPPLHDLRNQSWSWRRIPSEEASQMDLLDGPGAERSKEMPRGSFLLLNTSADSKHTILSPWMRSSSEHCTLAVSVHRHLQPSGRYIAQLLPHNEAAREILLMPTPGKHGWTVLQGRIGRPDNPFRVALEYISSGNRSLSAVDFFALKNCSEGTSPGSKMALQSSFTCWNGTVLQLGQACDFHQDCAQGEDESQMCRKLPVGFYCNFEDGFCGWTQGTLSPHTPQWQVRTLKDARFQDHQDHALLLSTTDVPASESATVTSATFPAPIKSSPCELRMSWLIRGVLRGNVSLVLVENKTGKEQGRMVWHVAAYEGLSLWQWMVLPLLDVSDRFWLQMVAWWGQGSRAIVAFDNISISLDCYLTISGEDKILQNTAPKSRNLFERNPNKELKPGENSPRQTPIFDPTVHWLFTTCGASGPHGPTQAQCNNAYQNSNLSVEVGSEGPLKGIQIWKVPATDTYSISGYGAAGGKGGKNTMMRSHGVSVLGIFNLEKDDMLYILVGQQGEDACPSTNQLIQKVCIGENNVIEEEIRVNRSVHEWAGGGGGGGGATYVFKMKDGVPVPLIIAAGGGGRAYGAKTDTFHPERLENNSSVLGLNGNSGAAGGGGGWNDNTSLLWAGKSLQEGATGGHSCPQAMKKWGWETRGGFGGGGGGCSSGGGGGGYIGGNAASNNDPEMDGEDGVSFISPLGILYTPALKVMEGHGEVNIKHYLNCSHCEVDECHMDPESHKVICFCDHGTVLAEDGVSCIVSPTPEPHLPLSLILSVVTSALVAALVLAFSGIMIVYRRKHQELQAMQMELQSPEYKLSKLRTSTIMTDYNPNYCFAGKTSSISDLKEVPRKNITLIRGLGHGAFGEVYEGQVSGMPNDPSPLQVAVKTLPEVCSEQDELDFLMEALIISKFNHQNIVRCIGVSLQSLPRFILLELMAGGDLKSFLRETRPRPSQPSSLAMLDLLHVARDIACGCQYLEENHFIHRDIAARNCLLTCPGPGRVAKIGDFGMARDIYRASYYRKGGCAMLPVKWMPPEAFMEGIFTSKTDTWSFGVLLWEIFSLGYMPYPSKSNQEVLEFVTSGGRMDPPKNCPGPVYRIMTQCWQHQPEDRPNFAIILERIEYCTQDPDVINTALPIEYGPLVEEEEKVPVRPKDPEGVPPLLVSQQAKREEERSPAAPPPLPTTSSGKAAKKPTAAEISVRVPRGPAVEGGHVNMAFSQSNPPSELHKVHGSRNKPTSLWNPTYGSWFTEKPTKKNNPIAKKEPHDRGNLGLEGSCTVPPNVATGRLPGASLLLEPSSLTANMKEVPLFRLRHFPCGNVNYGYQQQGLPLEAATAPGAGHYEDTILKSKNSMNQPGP

CYP2C19, sequence (P33261 whole entry): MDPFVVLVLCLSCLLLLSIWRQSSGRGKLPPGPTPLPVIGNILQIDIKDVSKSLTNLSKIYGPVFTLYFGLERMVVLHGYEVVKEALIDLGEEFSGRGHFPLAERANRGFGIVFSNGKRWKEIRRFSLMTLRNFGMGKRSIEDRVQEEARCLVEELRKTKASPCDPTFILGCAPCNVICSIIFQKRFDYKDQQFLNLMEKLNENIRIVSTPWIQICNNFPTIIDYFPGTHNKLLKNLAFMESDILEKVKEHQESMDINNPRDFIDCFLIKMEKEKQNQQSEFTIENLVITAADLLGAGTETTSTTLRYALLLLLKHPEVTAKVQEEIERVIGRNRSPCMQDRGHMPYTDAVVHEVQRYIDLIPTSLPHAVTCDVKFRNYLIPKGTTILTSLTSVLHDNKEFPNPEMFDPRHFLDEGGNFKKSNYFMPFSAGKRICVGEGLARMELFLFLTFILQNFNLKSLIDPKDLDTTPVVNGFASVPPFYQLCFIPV

As to `C=CC(=O)Nc1cc(Nc2nccc(Nc3ccccc3S(=O)(=O)N(C)C)n2)c(OC)cc1N(C)CCN(C)C`, in data set [1], the pEC50 (as a rule, the EC50 on a negative log10 scale, so that one unit is a factor of ten) was less than 5.30. In addition, the Activity at […], 10 µM came to 56% in [2]; 85% in [3]; 82% in data set [5]; 88% in data set [7]; 79% in [9]. For the same molecule, the remaining at 0.5 h, 1 µM in data set [4] was 50%; in data set [6] it was 6%; in data set [8] it was 10%; in [10], 5%.
Consider `C=CC(=O)Nc1cc(Nc2ncc(Cl)c(Nc3ccccc3S(=O)(=O)N(C)C)n2)c(OC)cc1N(C)CCN(C)C`, for which the Activity at […], 10 µM worked out at 39% in data set [2]; 75% in data set [3]; 87% in data set [5]; 59% in data set [7]; 88% in data set [9]. Further, the remaining at 0.5 h, 1 µM was 31% in [4], 13% in data set [6], 11% in data set [8] and 23% in data set [10].
Consider `Cc1cc(Nc2ncc(Cl)c(Nc3ccccc3S(=O)(=O)C(C)C)n2)c(OC(C)C)cc1C1CCNCC1` [CERITINIB], for which the pEC50 in [1] is less than 5.30.
As to `C=CC(=O)Nc1cc(Nc2nccc(-c3cn(C)c4ccccc34)n2)c(OC)cc1N(C)CCN(C)C` [OSIMERTINIB], in [1], the negative logarithm of the EC50 (pEC50) is less than 5.30. Also, the pIC50 (commonly the negative decadic logarithm of the IC50, by convention in mol/L) in data set [11] is 6.75.
Take `C=CC(=O)Nc1cc(Nc2ncc(I)c(Nc3ccccc3S(=O)(=O)C(C)C)n2)c(OC)cc1N(C)CCN(C)C`: the pEC50 in [1] is less than 5.30. Further, the Activity at […], 10 µM amounted to 47% in [2]; 86% in data set [3]; 81% in [5]; 88% in data set [7]; 82% in data set [9]. Also, the remaining at 0.5 h, 1 µM in [4] came out at 19%; in data set [6], 14%; in [8] it was 14%; in data set [10], 10%.
With `C=CC(=O)Nc1cc(Nc2nccc(Nc3ccccc3S(=O)(=O)C(C)C)n2)c(OC)cc1N(C)CCN(C)C`, in [1], the pEC50 was less than 5.30. Also, the Activity at […], 10 µM in data set [2] came to 40%; in [3], 87%; in data set [5], 80%; in [7], 90%; in data set [9], 67%. The remaining at 0.5 h, 1 µM in [4] was found to be 48%; in data set [6], 22%; in data set [8], 5%; in data set [10], 8%.
`C=CC(=O)Nc1cccc(Oc2nc(Nc3ccc(N4CCN(C)CC4)cc3OC)ncc2Cl)c1`: the pEC50 in data set [1] was less than 5.30. The pIC50 in data set [11] was 6.00.
On to `C=CC(=O)Nc1cc(Nc2ncc(F)c(Nc3ccccc3S(=O)(=O)N(C)C)n2)c(OC)cc1N(C)CCN(C)C`, for which the Activity at […], 10 µM in data set [2] is 71%; in data set [3] it was 91%; in data set [5] it was more than 100%; in data set [7], 88%; in data set [9] it was more than 100%. The remaining at 0.5 h, 1 µM in data set [4] worked out at 33%; in data set [6], 7%; in [8] it was 9%; in data set [10], 10%.
For `C=CC(=O)Nc1cc(Nc2ncc(I)c(Nc3ccccc3S(=O)(=O)N(C)C)n2)c(OC)cc1N(C)CCN(C)C`, the Activity at […], 10 µM in data set [2] was 54%; in [3], 67%; in data set [5], 79%; in data set [7], 85%; in [9] it was 93%. The remaining at 0.5 h, 1 µM in data set [4] is 35%; in data set [6] it was 12%; in [8], 13%; in data set [10], 12%.
Regarding `C=CC(=O)Nc1cc(Nc2ncc(I)c(Nc3ccccc3P(C)(C)=O)n2)c(OC)cc1N(C)CCN(C)C`, in data set [1], the pEC50 is less than 5.30. Besides, the Activity at […], 10 µM is 88% in [2]; 99% in [3]; 91% in data set [5]; more than 100% in [7]; 80% in [9]. In addition, the remaining at 0.5 h, 1 µM in data set [4] worked out at 93%; in data set [6], 81%; in data set [8] it was 65%; in data set [10], 57%.
Take `C=CC(=O)Nc1cc(Nc2ncc(Cl)c(Nc3ccccc3P(C)(C)=O)n2)c(OC)cc1N(C)CCN(C)C`: the pEC50 in data set [1] was less than 5.30. Further, the Activity at […], 10 µM was 91% in data set [2]; 98% in data set [3]; 93% in data set [5]; more than 100% in [7]; 85% in data set [9]. Further, the remaining at 0.5 h, 1 µM in data set [4] is 77%; in data set [6], 76%; in [8] it was 61%; in data set [10], 66%.
Regarding `C=CC(=O)Nc1cc(Nc2ncc(F)c(Nc3ccccc3S(=O)(=O)C(C)C)n2)c(OC)cc1N(C)CCN(C)C`, the pEC50 in data set [1] was less than 5.30. For the same molecule, the Activity at […], 10 µM is 51% in data set [2]; 93% in data set [3]; 91% in data set [5]; 94% in data set [7]; 95% in data set [9]. The remaining at 0.5 h, 1 µM in [4] was 27%; in data set [6], 11%; in data set [8] it was 26%; in data set [10], 15%.
Regarding `C=CC(=O)Nc1cc(Nc2nccc(Nc3ccccc3P(C)(C)=O)n2)c(OC)cc1N(C)CCN(C)C`, the pEC50 in data set [1] is less than 5.30. The Activity at […], 10 µM was 89% in data set [2]; more than 100% in data set [3]; 84% in [5]; 90% in data set [7]; 87% in data set [9]. In addition, the remaining at 0.5 h, 1 µM was found to be 73% in data set [4], 78% in data set [6], 70% in [8] and 76% in data set [10]. Further, the pIC50 in data set [11] was 6.16.
Regarding `C=CC(=O)Nc1cc(Nc2ncc(F)c(Nc3ccccc3P(C)(C)=O)n2)c(OC)cc1N(C)CCN(C)C`, the pEC50 in [1] was less than 5.30. Also, the Activity at […], 10 µM in data set [2], in data set [3], in [5], in data set [7] and in data set [9] was more than 100% throughout. In addition, the remaining at 0.5 h, 1 µM stood at 87% in data set [4], 87% in [6], 84% in data set [8] and 80% in data set [10].
